The nature of data set [1]: Metabolic stability in rat liver microsomes assessed as half life. It is filed as ADME, Microsome. The essentials: (§1)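 Human or rat liver microsomal stability, run by a contract lab. Half-life and hepatic CLint are reported.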
Data set [2] can be described thus: Efflux ratio of apparent permeability in human Caco-2 cells. The format is ADME, cell-based. A general note: Passage across Caco-2 layers is used to estimate intestinal permeability.
The target in data set [3] is Voltage-gated inwardly rectifying potassium channel KCNH2 (Homo sapiens, UniProt Q12809). In words: Inhibition of human ERG expressed in CHO-K1 cells with holding potential of -80 mV by automated patch clamp assay. As to conditions: CHO-K1 cells expressing human ERG. A general note: In patch-clamp work, channel activity is measured electrically.
In data set [4] the target is Mu-type opioid receptor (Mus musculus) (UniProt P42866). In words: Binding affinity to mouse mu opioid receptor expressed in CHO cell membrane assessed as stimulation of [35S]-GTPgammaS binding by measuring maximal efficacy incubated for 1.5 hrs by scintillation spectroscopy analysis relative DAMGO. It is filed as cell membranes. The essentials:
(§2)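 MOR [35S]GTPγS functional assay in MOR-CHO membranes (Bmax about 2.5–4 pmol/mg). Efficacy is expressed as % of the maximal stimulation by full agonist DAMGO.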
Background: GTPγS is a poorly hydrolysed GTP analogue; its binding reports G protein activation.

Data set [5] deals with Kappa-type opioid receptor (Mus musculus, UniProt P33534). In words: Binding affinity to mouse kappa opioid receptor expressed in CHO cell membrane assessed as inhibition constant incubated for 1.5 hrs by competitive radioligand binding assay. It is filed as cell membranes.
The subject of data set [6] is Mus musculus. In words: Antinociceptive activity in Swiss Webster mouse assessed as inhibition of morphine induced latency to tail withdrawal at 10 mg/kg, sc preincubated for 5 mins followed by morphine addition and measured after 20 mins by warm water tail immersion assay. It is filed as functional, organism-based. As to conditions: time 25.0 min. The essentials: (§3)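 Male Swiss-Webster mice (n = 5). Compound is given s.c. at time 0 (10 mg/kg in the single-dose screen, a dose range for AD50), and morphine 10 mg/kg follows 5 min later. Tail flick is tested in 56 ± 0.1 °C water 20 min after morphine and scored as % MPE. Saline and morphine alone are the controls.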

In data set [7] the test system is Mus musculus. Briefly: Effect of compound on chronic morphine pelleted Swiss Webster mouse model assessed as decrease in paw tremors symptom at 10 to 80 mg/kg, sc and measured for 20 mins by withdrawal assay. The format is functional, organism-based. Particulars: dose 10-80 mg/kg. The essentials:
(§4)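 Male Swiss-Webster mice made dependent with chronic morphine pellets. Compound is injected and wet-dog shakes, paw tremors and jumps are counted over 20 min after each injection.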

Data set [8] deals with T1, Mu-type opioid receptor (Mus musculus, UniProt P42866). In words: Binding affinity to mouse mu opioid receptor expressed in CHO cell membrane assessed as [35S]GTPgammaS binding incubated for 1.5 hrs by liquid scintillation counter analysis. It is filed as cell membranes. The essentials:
as §2

The target of data set [9] is T1, Mu-type opioid receptor. In words: Antagonist activity at mouse mu opioid receptor expressed in CHO cells co-expressing Gqi5 assessed as inhibition of DAMGO induced increase in intracellular calcium flux incubated for 15 mins by Calcium flux assay. It is filed as functional, cell-based. The essentials: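 MOR-CHO cells transiently transfected with Gqi5 (4 h at 37 °C, 5% CO2), replated and used 48 h post-transfection. For antagonist mode DAMGO is then added. Fluorescence (RFU) is read for 90 s and peak values are taken. IC50 comes from non-linear regression. Triplicates, at least four experiments.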

A short description of data set [10]: Metabolic stability in human liver microsomes assessed as half life. It is filed as ADME, Microsome. The essentials:
as §1

Data set [11] deals with Mus musculus. Briefly: Effect of compound on chronic morphine pelleted Swiss Webster mouse model assessed as decrease in wet-dog shake symptom at 10 to 80 mg/kg, sc and measured for 20 mins by withdrawal assay. The format is functional, organism-based. Particulars: dose 10-80 mg/kg. The essentials:
as §4

The test system of data set [12] is Mus musculus. Briefly: Effect of compound on chronic morphine pelleted Swiss Webster mouse model assessed as decrease in jump symptom at 40 mg/kg, sc and measured for 20 mins by withdrawal assay. It is filed as functional, organism-based. The essentials:
as §4

Data set [13] has as its target T1, Mu-type opioid receptor. In words: Binding affinity to mouse mu opioid receptor expressed in CHO cell membrane assessed as inhibition constant incubated for 1.5 hrs by competitive radioligand binding assay. The format is cell membranes.
Data set [14] can be described thus: Protein binding in rat plasma at 10 uM and measured upto 24 hrs by equilibrium dialysis based MS analysis. The format is ADME, cell-free.
Data set [15] deals with Mu-type opioid receptor (Mus musculus) (UniProt P42866). In words: Agonist activity at mouse mu opioid receptor expressed in CHO cells co-expressing Gqi5 assessed as increase in intracellular calcium level incubated for 15 mins by Calcium flux assay. The format is functional, cell-based. An outline of the steps: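 MOR-CHO cells transiently transfected with Gqi5 (4 h at 37 °C, 5% CO2), replated and used 48 h post-transfection. Cells are loaded with fluo-4 AM plus probenecid in HBSS–HEPES buffer for 45 min, then exposed to compound for 15 min (agonist mode 0.3 nM to 3 μM). For antagonist mode DAMGO is then added. Fluorescence (RFU) is read for 90 s and peak values are taken. IC50 comes from non-linear regression. Triplicates, at least four experiments.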

For data set [16], the species on record is Mus musculus. In words: Selectivity ratio, ratio of Ki for binding affinity to mouse kappa opioid receptor expressed in CHO cell membrane to Ki for binding affinity to mouse mu opioid receptor expressed in CHO cell membrane.
Data set [17] is described as follows: Protein binding in human plasma at 10 uM and measured upto 24 hrs by equilibrium dialysis based MS analysis. The format is ADME, cell-free.
The subject of data set [18] is Mus musculus. In words: Antinociceptive activity in sc dosed Swiss Webster mouse assessed as inhibition of morphine induced latency to tail withdrawal preincubated for 5 mins followed by morphine addition and measured after 20 mins by warm water tail immersion assay. The format is functional. As to conditions: 25 min. The essentials: as §3
Data set [19] deals with Kappa-type opioid receptor (Mus musculus) (UniProt P33534). In words: Binding affinity to mouse kappa opioid receptor expressed in CHO cell membrane assessed as stimulation of [35S]-GTPgammaS binding by measuring maximal efficacy incubated for 1.5 hrs by scintillation spectroscopy analysis relative U50488H. As to conditions: filed as modulator. The format is cell membranes. An outline of the steps:
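KOR [35S]GTPγS functional assay in KOR-expressing CHO membranes. Efficacy is expressed as % of the maximal stimulation by full agonist U50,488H, with EC50 also determined. Mean of at least three independent experiments.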

Data set [20] shares this target. In words: Binding affinity to mouse kappa opioid receptor expressed in CHO cell membrane assessed as stimulation of [35S]-GTPgammaS binding by measuring maximal efficacy incubated for 1.5 hrs by scintillation spectroscopy analysis relative SNC80. The format is cell membranes.

The source made the active and inactive calls. No cut-off for these calls is given here. Where only a bound is given, the exact number is not on record here.

For the compound `Cc1cc2cccc(C(=O)N[C@H]3CC[C@@]4(O)[C@H]5Cc6ccc(O)c7c6[C@@]4(CCN5CC4CC4)[C@H]3O7)c2[nH]1.Cl`, the t1/2 in [1] and in data set [10] was over 1 h in each case. Also, in data set [2], the Ratio was 2.2. In addition, the IC50 (as a rule, the midpoint of a concentration-inhibition curve) was found to be 0.14 nM in [3] and 87.5 nM on Mu-type opioid receptor [9]. Besides, the values for the Emax in data set [4], in data set [19] and in data set [20] were 12%, 73.9% and 26.7%, respectively. Besides, the figures for the Ki (in data set [5]; on Mu-type opioid receptor [13]) were 2.1 nM and 0.59 nM, respectively. In addition, the outcome in the data set on Mus musculus [6], in the data set on Mus musculus [7] and in the data set on Mus musculus [12] was Active. The EC50 (usually the concentration at which the effect is half-maximal) at Mu-type opioid receptor [8] was determined as 3.86 nM. For the same compound, the result (with Mus musculus [11]; in data set [15]) was inactive. The PPB was 96% in data set [14] and 99% in [17]. The Ratio Ki in the data set filed under Mus musculus [16] came out at 3.6. In addition, the ED50 (as a rule, the dose that gives a 50% effect, or the effect in half of the subjects) in the data set on Mus musculus [18] turned out to be 10.6 mg/kg.

The record behind these values is ChEMBL document CHEMBL5316274 (J Med Chem, 2023).
